Screens as filed in PubChem BioAssay.
Rev-RRE block: HIV-1 Rev-RRE binding inhibitors, primary screen, biochemical, FRET, protein-RNA interaction; Rev peptide-RRE RNA binding; 97,000 tested, 0.79% active; AID 704, 2007; inhibition, % at 8 µM;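 active means inhibition above the screen-wide mean plus 3 SD, cut at about 35% in these data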;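 further: 0% = median DMSO wells and 100% = median Neomycin B control wells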
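Assay system: labelled RRE RNA duplex and labelled Rev peptide / Medium: HEPES pH 7.5 salt buffer with EDTA / Reagent: labelled Rev peptide / Schedule: 5 + 15 min at 25 °C / Signal: FRET, excitation 480 nm, emission 540 nm donor and 671 nm acceptor / Benchmarks: DMSO and neomycin B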
Phagocyt inh: inhibitors of macrophage phagocytosis, primary screen, imaging, J774A.1 cells, IgG beads | J774A.1 macrophage IgG-bead phagocytosis | 110,000 tested, 0.07% active | inhibition, % at 5 µM;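 active means inhibition above the mean of the plate negative controls plus 5 SD, cut at about 13% in these data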;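 further: phagocytic index as fraction of beads internalized from green versus red external bead signal; plate controls were DMSO negative control for no effect and cytochalasin-D positive control for full effect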
Pyk2 oligo antag: antagonists of Pyk2 self-association, primary screen, Q293 cells, FERM NanoBiT luminescence, HTS | z-score (the deposit names both 25 µM and 10 µM) | Protein-tyrosine kinase 2-beta (Homo sapiens), Q14289 | 99,000 tested, 0.83% active | stronger effect = lower value;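 active means Z-score of -3 or lower, scaled per plate to the spread of control and sample wells; inactive means z-score above -3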;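 further: negative z-score means lost luminescence so less FERM oligomerization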
Target sequence (Q14289 whole entry, looked up): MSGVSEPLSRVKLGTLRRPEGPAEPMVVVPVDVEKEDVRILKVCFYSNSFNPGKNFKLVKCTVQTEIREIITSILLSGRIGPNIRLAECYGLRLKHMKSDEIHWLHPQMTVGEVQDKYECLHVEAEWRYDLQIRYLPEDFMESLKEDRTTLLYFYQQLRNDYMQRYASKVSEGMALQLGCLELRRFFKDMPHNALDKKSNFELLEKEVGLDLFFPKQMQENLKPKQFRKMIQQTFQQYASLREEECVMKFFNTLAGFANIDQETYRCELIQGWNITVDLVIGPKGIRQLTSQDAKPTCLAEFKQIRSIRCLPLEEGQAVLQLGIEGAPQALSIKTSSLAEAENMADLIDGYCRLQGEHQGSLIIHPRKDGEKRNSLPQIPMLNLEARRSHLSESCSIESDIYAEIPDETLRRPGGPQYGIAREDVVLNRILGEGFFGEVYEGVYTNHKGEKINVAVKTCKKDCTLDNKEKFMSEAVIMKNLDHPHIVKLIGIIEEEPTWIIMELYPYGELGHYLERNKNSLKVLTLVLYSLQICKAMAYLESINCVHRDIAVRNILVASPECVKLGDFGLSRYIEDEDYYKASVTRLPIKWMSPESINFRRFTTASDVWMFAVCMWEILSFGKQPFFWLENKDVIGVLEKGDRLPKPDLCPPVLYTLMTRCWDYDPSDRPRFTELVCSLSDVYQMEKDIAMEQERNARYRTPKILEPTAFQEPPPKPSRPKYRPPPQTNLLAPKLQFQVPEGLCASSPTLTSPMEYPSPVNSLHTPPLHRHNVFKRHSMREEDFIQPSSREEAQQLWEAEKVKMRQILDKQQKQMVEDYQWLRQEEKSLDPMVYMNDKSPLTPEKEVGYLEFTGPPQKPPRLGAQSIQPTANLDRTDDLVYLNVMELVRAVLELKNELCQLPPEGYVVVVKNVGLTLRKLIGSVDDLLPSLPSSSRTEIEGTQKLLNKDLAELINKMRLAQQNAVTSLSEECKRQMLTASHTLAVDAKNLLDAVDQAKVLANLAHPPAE
Measles CPE: compounds protecting cells from measles virus cytopathic effect, primary screen, measles RdRp inhibitor project, single point, MLSMR library, absorbance | protection (pct of control), % at 4 µM | Measles virus-infected cells, CPE protection | AID 841, 2007 | 140,000 tested, 1.5% active; in the data active means protection mostly above about 24%, no sharp cut-off; inactive means mostly below about 26%
Cav3 T inh: Cav3.2 calcium influx blockers – cell-based, Fluo-4 calcium fluorescence, FDSS, MLSMR library, primary screen | 100,000 tested, 4% active | Voltage-dependent T-type calcium channel subunit alpha-1H (Homo sapiens), O95180 | Cav3.2-expressing cells; stronger effect = lower value | B-score at 10 µM;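 active means single-dose well whose peak fluorescence ratio is a statistical outlier from its plate by either plate-standardised score or position-corrected B-score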
hDAT+cocaine: changed hDAT dopamine uptake under cocaine IC80, either direction, primary screen, cocaine antagonist project, cell-based, LLC-PK1 hDAT, [14C]-dopamine uptake, MLSMR; Sodium-dependent dopamine transporter (Homo sapiens), Q01959; LLC-PK1 hDAT cells, [14C]-dopamine uptake with cocaine IC80; actives deviate in either direction; B-score at 10 µM; 110,000 tested, 1.3% active;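 active means Z score or B-score, a plate-position-corrected score, falls beyond the plate's 99.7% confidence bounds, in either direction; inactive means both scores lie inside the 99.7% bounds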;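 further: scored against the spread of the other compound wells on the same plate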
* hit, by the source's call; nt = no result shown; [ ] = dose if it differs, or a comment. Most compounds without a hit are left out; they make up all but 5.9% or so of the library.

SMILES	Rev-RRE block	Phagocyt inh	Pyk2 oligo antag	Measles CPE	Cav3 T inh	hDAT+cocaine
Cc1ccc(NC(=O)/C=C\C(=O)NCC(=O)O)cc1C	nt	-1	0.92	9	nt	nt
CC1(C)C2CC=C(/C=N/NC(=O)c3ccccc3Br)C1C2 (stereo not given)	nt	-7	nt	12	nt	nt
Cc1ccc(SCC(=O)c2c(C)[nH]c3ccccc23)cc1	nt	-7	nt	41*	nt	nt
Cc1cc(N2CCC(C(=O)Nc3ccc(F)cc3)CC2)nc(-c2ccccc2)n1	9	-2	-0.04	6	-6.9*	0.14
CCOC(=O)C1C(=O)NC(SC)=C(C#N)C1c1ccccc1F (stereo not given)	nt	-1	-1.6	11	-4.9*	-0.31
O=C(CCC(=O)c1ccc(F)cc1)Nc1cccc(S(=O)(=O)Nc2cccc(Cl)c2)c1	nt	4	nt	11	nt	nt
COc1ccc(NC(=O)C23CC4CC(C2)CC(n2cnc(Br)n2)(C4)C3)c(OC)c1	5	2	-0.48	13	3.4*	-0.4
CCc1ccccc1NC(=O)c1cc2sccc2n1C	1	1	nt	16	-2.4*	0.2
COc1ccc(NC(=S)NN(C)C(=S)Nc2ccc(OC)cc2)cc1	nt	-4	nt	3	nt	nt
CCCc1cc2c(=O)n(NC(=O)c3nn(C)cc3[N+](=O)[O-])c(C)nc2s1	nt	-5	nt	20	nt	nt
O=C1N2c3ccccc3CCc3cccc(c32)C1(O)C(F)(F)F (stereo not given)	9	nt	0.16	12	-5.6*	-2.2
CCn1c(Cc2cccc3ccccc23)nnc1SCC(=O)Nc1nccs1	1	nt	0.39	15	-5.9*	0.35
O=C(CCSc1ccc(Cl)c(Cl)c1)NC12CC3CC(CC(C3)C1)C2	10	-5	0.02	5	-5.9*	-1.3
C=CCn1c(-c2cccnc2Cl)nc2cc(Cl)c(Cl)cc21	16	-1	-3.3*	13	-2.1	-1.2
COCC(=O)N/N=C/c1ccc(Sc2nc3ccccc3s2)o1	7	1	3.1	13	-3.6	nt
CCN(CC(=O)Nc1ccc(NC(C)=O)cc1)C(=O)/C=C/c1cccs1	nt	-5	nt	44*	nt	nt
CCOC(=O)c1cnn(CCOC(=O)C2CC2)c1NC(=O)C1CC1	2	-4	0.08	11	-3.6*	0.76
CCc1cccc(NC(=O)CCCSc2nc3ccccc3[nH]2)c1	nt	-4	nt	8	nt	nt
CC1CC(C)CN(S(=O)(=O)c2ccc(C(=O)Nc3nnc(-c4cccs4)o3)cc2)C1 (stereo not given)	2	-2	-4.5*	15	nt	nt
O=C(OCc1nc2ccccc2s1)c1cnccn1	6	-1	-0.54	11	-0.065	-0.26
Cc1c(Cl)cccc1NC(=O)c1ccc(OCC(=O)NCc2ccccc2)cc1	nt	-11	-1.1	4	nt	nt
Cc1ccc(CN2CC34C=CC(O3)C(C(=O)NCc3ccc5c(c3)OCO5)C4C2=O)cc1 (stereo not given)	1	nt	-0.32	25	-0.2	-8.1*
O=C(CN1CCCCC1)Nc1ccc(NC(=O)c2ccccc2Cl)cc1Cl	nt	nt	-0.55	10	nt	nt
CCc1cc(-c2[nH]ncc2-c2ccc3c(c2)OCO3)c(O)cc1O	nt	0	-2.1	84*	nt	nt
COc1ccc(OCC(O)CNC(=O)c2ccccc2C(=O)O)cc1 (stereo not given)	nt	-4	-0.8	4	0.85	0.12
SMILES	Rev-RRE block	Phagocyt inh	Pyk2 oligo antag	Measles CPE	Cav3 T inh	hDAT+cocaine
Oc1sc(C=Nc2ccccc2)c2ccccc12	120*[fluorescence artefact?]	-1	-1.2	13	-5.1*	-0.6
CCOc1ccc(S(=O)(=O)NCCC(=O)OCN2C(=O)c3ccccc3C2=O)cc1	5	-1	0.48	10	0.0053	0.47
Cc1cc(C)nc(SCc2ccc(C(=O)NNC(=O)Nc3cccc(Cl)c3)cc2)n1	nt	nt	nt	13	nt	nt
O=C(NCCc1ccc(Cl)cc1)C1CCC(CNc2c(N3CCCCC3)c(=O)c2=O)CC1 (stereo not given)	nt	nt	nt	4	0.19	-0.34
CCCCNC(=O)CCn1nc(-c2ccccc2)ccc1=O	-3	0	nt	49*	nt	nt
CC1(C)C=Cc2cc(-c3coc4cc(O)cc(O)c4c3=O)cc(O)c2O1	nt	nt	nt	nt	0.82	1.1
CCCCOc1ccc(/C=C/C(=O)OCC(=O)N2CC(=O)Nc3ccccc32)cc1OCC	nt	-2	nt	nt	nt	nt
COc1ccc(C(=O)CSc2nc3ccc([N+](=O)[O-])cc3[nH]2)cc1	nt	-16	nt	4	nt	nt
Cc1ccc(C(=O)NNC(=O)CCN2C(=O)C3CCCCC3C2=O)cc1 (stereo not given)	nt	-7	nt	3	nt	nt
COc1ccc(NC(=O)c2cc(SC)ccc2Cl)cc1	nt	-3	nt	3	nt	nt
CC(=O)C1=C(C)NC(SCC(=O)c2cc(Cl)ccc2Cl)=C(C#N)C1c1ccco1 (stereo not given)	13	0	-1.1	nt	-3.7*	1.4
COc1ccccc1N1C(=O)C2C(c3ccccc3F)NN(C(=O)c3ccc(C)cc3)C2C1=O (stereo not given)	nt	nt	nt	51*	nt	nt
COc1ccc(Oc2nc(C)cc(C)c2C#N)cc1	2	-1	0.27	23	-0.89	-0.18
CCOC(=O)c1c(C=O)c(C)n(Cc2ccccc2Cl)c1C	15	nt	-0.82	14	-3.2	0.11
O=C(COc1ccc(S(=O)(=O)NC2CCCCC2)cc1Cl)N1CCN(c2ccccc2)CC1	6	0	0.2	8	-3.3	0.63
c1ccc(Nc2ccc3c4c(cccc24)CC3)cc1	9	nt	-0.94	5	-0.93	-0.018
CC1=C(C)CS(=O)N(S(=O)(=O)c2ccc(Cl)cc2)C1 (stereo not given)	4	nt	-0.58	12	-7.4*	-0.48
CC1=CC(C)(C)N2C(=O)C3(SCC(=O)N3c3ccc(O)cc3)c3cc(C)cc1c32 (stereo not given)	-1	-1	-2.3	5	-7.4*	1.3
COc1ccc(C2C3=C(CCCC3=O)Nc3nc(-c4cc(OC)c(OC)c(OC)c4)nn32)cc1OC (stereo not given)	10	0	-0.84	7	0.7	4*
CCOC(=O)CN(Cc1sccc1C)C(=O)Nc1ccc(OC)cc1OC	nt	nt	nt	3	nt	nt
O=c1c(/C=C(\O)c2ccc(F)cc2)nc2ccccc2n1-c1ccccc1	127*[fluorescence artefact?]	-2	0.3	7	nt	0.57
O=C(c1nn(Cc2ccccc2)c(=O)c2ccccc12)N1CCc2ccccc2C1	1	-2	1.2	4	-4*	0.006
CCC(CC)C(=O)Nc1ccc(Sc2ccc([N+](=O)[O-])cc2)cc1	7	2	-1.5	11	-5.1*	0.02
O=C(COc1ccccc1)N1CCN(c2nnc(-c3ccccc3)c3ccccc23)CC1	9	-1	-1.6	12	-2.4	0.023
